Experimental data of several laboratories.
Lines come from different studies, so protocols differ.
CDK9: Cyclin-dependent kinase 9 (CDK9, Homo sapiens, UniProt P50750)
CDK9 with cyclin T1: Cyclin-dependent kinase 9, with cyclin T1 (CDK9, Homo sapiens, UniProt P50750)
CDK9 with cyclin K: Cyclin-dependent kinase 9, with cyclin K (CDK9, Homo sapiens, UniProt P50750)

Compound	target	test	setting	quantity	result
Cc1nc(C2CCN(C(=O)c3ccc(OC(F)(F)F)cc3N)CC2)c2ncc(N3CCN(C)CC3)cc2n1	CDK9	cell-free assay, competition with immobilised ligand	1 µM	remaining binding	79%
N#CCCc1ccc2c(c1)-c1[nH]c3ccc([N+](=O)[O-])cc3c1CC(=O)N2	CDK9 with cyclin T1	cell-free assay	0.5 µM	remaining signal	28.6%
C[C@H](c1cccc(C#N)c1)n1cc(Cl)cc(C(N)=O)c1=N	CDK9	cell-free assay, competition with immobilised ligand	1 µM	remaining binding	84%
O=C1NC(=O)c2cc(Nc3ccc(F)cc3)c(Nc3ccc(F)cc3)cc21	CDK9 with cyclin T1	cell-free assay	0.5 µM	remaining signal	95.4%
C=CC(=O)Nc1cc(Nc2nccc(Nc3cc(Cl)c(F)cc3C(C)(C)O)n2)c(OC)cc1N1CC[C@@H](N(C)C)C1	CDK9 with cyclin T1	enzyme activity, inhibitor	1 µM	inhibition	10%
CCN(CC)CCNC(=O)c1c(C)[nH]c(/C=C2\C(=O)Nc3ccc(F)cc32)c1C	CDK9 with cyclin T1	enzyme activity, inhibitor	0.3 µM	inhibition	-7%
O=C(CSc1nc2nccnc2c(=O)n1CCc1ccccc1)Nc1nccs1	CDK9 with cyclin K	enzyme activity, inhibitor	10 µM	inhibition	-8%
COc1cc(Cl)c(C(=O)N[C@@H](CN[C@H]2CC[C@@H](N)CC2)Cc2ccc(C#N)cc2)cc1-c1ccc(CN[C@H](C)c2ccc(C)cc2)o1	CDK9 with cyclin T1	enzyme activity, inhibitor	1 µM	remaining activity	99%
CS(=O)(=O)NCC[C@H](NC(=O)c1cncc2c1cnn2-c1ccc(F)cc1)c1ccnc(S(C)(=O)=O)c1	CDK9	cell-free assay, competition with immobilised ligand	1 µM	remaining binding	100%
Cc1cnc(NC2CCOCC2)nc1-n1cnc(C(=O)NC(CN)c2cc(F)cc(Cl)c2)c1 (stereo not shown)	CDK9 with cyclin T1	enzyme activity, inhibitor, radiometric	1 µM	remaining activity	46%
CCCCNc1ncc2c(-c3ccc(F)cc3)nn(C[C@H]3CC[C@H](N)CC3)c2n1	CDK9	target engagement in cells, inhibitor, chemoproteomics	20 mM	inhibition	29.3%
CN(C)CC#Cc1ccc(OCCCc2sc(N3CCc4cccc(C(=O)Nc5nc6ccccc6s5)c4C3)nc2C(=O)O)c(F)c1	CDK9	cell-free assay, competition with immobilised ligand	1 µM	remaining binding	94%
Cc1ccc(Nc2nccc(N(C)c3ccc4c(C)n(C)nc4c3)n2)cc1S(N)(=O)=O	CDK9 with cyclin T1	enzyme activity, inhibitor	0.5 µM	remaining activity	91.5%
CC(C)(C)c1nc(-c2cccc(NS(=O)(=O)c3c(F)cccc3F)c2F)c(-c2ccnc(N)n2)s1	CDK9 with cyclin K	enzyme activity, inhibitor, radiometric	1 µM	remaining activity	98%
CCN(CC)c1ccc(C2=NNC(=O)CC2C)cc1[N+](=O)[O-] (stereo not shown)	CDK9 with cyclin T1	enzyme activity, inhibitor	10 µM	remaining activity	105%
Cc1ccc(NC(=O)c2ccc(CN3CCN(C)CC3)cc2)cc1Nc1nc(-c2cccnc2)cs1	CDK9 with cyclin K	cell-free assay	0.5 µM	remaining signal	109%

Compound	target	test	setting	quantity	result
COc1cc(-c2cc(-c3ccc(N4CCNCC4)cc3)cnc2C)cc(OC)c1OC	CDK9 with cyclin T1	enzyme activity, inhibitor	1 µM	inhibition	3%
CC(C)(C)c1nc2c(s1)c1nc(N)ncc1c1ccc(NS(=O)(=O)c3c(F)cccc3F)c(F)c12	CDK9 with cyclin T1	enzyme activity, inhibitor, radiometric	1 µM	remaining activity	102%
CCCS(=O)(=O)Nc1ccc(F)c(C(=O)c2c[nH]c3ncc(-c4ccc(Cl)cc4)cc23)c1F	CDK9 with cyclin T1	enzyme activity, inhibitor	1 µM	inhibition	< 10%
CC(=O)N1CCC(c2ccc(C(=O)NC(=N)N)cc2C(F)(F)F)CC1	CDK9	cell-free assay, competition with immobilised ligand	1 µM	remaining binding	100%
Cn1cncc1C1=CN(c2ncnc3[nH]cnc23)CCS1	CDK9	enzyme activity, inhibitor, radiometric	50 nM	inhibition	12.4%
CNC(=O)c1ccc(Nc2ncc(C(F)(F)F)c(NCc3nccnc3N(C)S(C)(=O)=O)n2)cc1	CDK9	cell-free assay, competition with immobilised ligand	0.1 µM	remaining binding	86%
CN(C)C1CCN(CC#Cc2nn(C3CCCC3)c3nc(NCc4ccccc4)ncc23)C1 (stereo not shown)	CDK9 with cyclin T1	enzyme activity, inhibitor, FRET	1 µM	inhibition	1%
C#Cc1cccc(Nc2ncnc3cc(OCCOC)c(OCCOC)cc23)c1	CDK9 with cyclin T1	cell-free assay	0.5 µM	remaining signal	87.3%
CNC(=O)c1cc(Oc2ccc(NC(=O)Nc3ccc(Cl)c(C(F)(F)F)c3)cc2)ccn1	CDK9 with cyclin T1	enzyme activity, inhibitor	0.3 µM	inhibition	-4%
O=C1Nc2ccc(Cl)cc2C1=Cc1cc(Cl)c(O)c(Cl)c1	CDK9 with cyclin T1	cell-free assay	0.5 µM	remaining signal	95.2%
Cc1ccc(C(=O)NCc2ccsc2)cc1C#Cc1cn(C(C)C)c2ncnc(N)c12	CDK9 with cyclin T1	enzyme activity, inhibitor	1 µM	activity vs control	93%
CCCOc1ccc([C@H]2[C@H](C(=O)O)[C@@H](c3ccc4c(c3)OCO4)CN2CC(=O)Nc2c(CC)cccc2CC)cc1	CDK9	cell-free assay, competition with immobilised ligand	1 µM	remaining binding	88%
Cc1ccc(C(=O)Nc2ccc(CN3CCN(C)CC3)c(C(F)(F)F)c2)cc1C#Cc1cnc2cccnn12	CDK9	enzyme activity, inhibitor	23.5 nM	remaining activity	96%
CCCCN(CCCC)C(=O)CN1C[C@@H](c2cc(OC)c3c(c2)OCO3)[C@H](C(=O)O)[C@H]1CC(C)(C)CCC	CDK9	cell-free assay, competition with immobilised ligand	1 µM	remaining binding	100%
Cc1ccc(NC(=O)c2ccc(C)c(C(F)(F)F)c2)cc1C#Cc1nn(C2CCC(O)CC2)c2ncnc(N)c12 (stereo not shown)	CDK9 with cyclin T1	cell-free assay	10 µM	remaining signal	113%
